In ChEMBL document CHEMBL1124902, “Hydroxyperfluoroazobenzenes: novel inhibitors of enzymes of androgen biosynthesis” (J Med Chem, 1990):

Biological target: T1, Steroid 5-alpha-reductase (Rattus norvegicus, UniProt P24008+P31214)
T1 sequence (P24008 whole entry): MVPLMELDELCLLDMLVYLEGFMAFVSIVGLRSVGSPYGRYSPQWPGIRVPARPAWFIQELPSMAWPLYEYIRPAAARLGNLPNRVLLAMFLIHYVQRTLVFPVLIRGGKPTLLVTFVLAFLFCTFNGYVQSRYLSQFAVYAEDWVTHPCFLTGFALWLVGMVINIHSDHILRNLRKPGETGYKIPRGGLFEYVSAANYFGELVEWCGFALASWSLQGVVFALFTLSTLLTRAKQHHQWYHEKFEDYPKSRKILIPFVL
T1 sequence (P31214 whole entry): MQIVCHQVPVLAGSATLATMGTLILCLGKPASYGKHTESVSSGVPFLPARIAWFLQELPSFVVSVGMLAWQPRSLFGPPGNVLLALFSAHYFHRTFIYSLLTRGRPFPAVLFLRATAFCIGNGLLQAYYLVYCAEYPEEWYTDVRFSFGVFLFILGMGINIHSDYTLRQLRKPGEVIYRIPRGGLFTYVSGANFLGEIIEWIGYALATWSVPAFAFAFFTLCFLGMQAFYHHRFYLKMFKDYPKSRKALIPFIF
Assay: Inhibition of rat testosterone-5 alpha-reductase activity at pH 6.6 from rat
Format: protein assay
Summary of the method: (§1)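 Crude nuclear fraction (ca. 1.5 mg) from adult Wistar rat ventral prostate, in 50 mM potassium phosphate. The substrate was 5 μM testosterone with 4-[¹⁴C]testosterone, plus 1 mM NADPH and 1 mM DTT. Incubation ran 30 min at 37 °C and was stopped with ethyl acetate/HgCl₂. [¹⁴C]DHT was measured by TLC radioscan. Inhibitors were added in 2% DMSO at 1, 2, 5, 10 and 20 μM, with assays in duplicate.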

First: Oc1c(F)c(F)c(/N=N/c2c(F)c(F)c(O)c(F)c2F)c(F)c1F
Second: Oc1c(F)c(F)c(/N=N/c2c(F)c(F)c(F)c(F)c2F)c(F)c1F
The IC50 of the first is 2.5-fold lower: 0.79 µM for the first, 2 µM for the second.

`CC(=O)[C@H]1CC[C@H]2[C@@H]3CCC4=CC(=O)CC[C@]4(C)[C@H]3CC[C@]12C` [PROGESTERONE] gave an IC50 of 1.6 µM.

Biological target: T2, Steroid 17-alpha-hydroxylase/17,20 lyase (Rattus norvegicus, UniProt P11715)
T2 sequence (P11715 whole entry): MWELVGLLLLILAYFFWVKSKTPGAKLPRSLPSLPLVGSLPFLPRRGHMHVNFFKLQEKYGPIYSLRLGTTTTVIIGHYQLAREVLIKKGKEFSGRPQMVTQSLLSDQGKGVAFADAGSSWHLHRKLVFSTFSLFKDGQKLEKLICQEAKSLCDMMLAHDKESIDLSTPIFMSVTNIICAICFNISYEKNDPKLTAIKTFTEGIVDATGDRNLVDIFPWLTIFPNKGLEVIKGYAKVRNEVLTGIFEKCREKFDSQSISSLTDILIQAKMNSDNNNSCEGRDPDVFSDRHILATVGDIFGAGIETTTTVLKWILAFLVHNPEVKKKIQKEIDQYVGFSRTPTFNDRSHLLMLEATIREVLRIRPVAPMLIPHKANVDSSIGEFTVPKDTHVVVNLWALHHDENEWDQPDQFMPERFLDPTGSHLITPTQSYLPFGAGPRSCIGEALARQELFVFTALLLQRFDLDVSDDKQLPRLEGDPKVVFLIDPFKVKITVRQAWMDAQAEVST
Assay: Percent inhibition of Steroid 17-alpha-hydroxylase/17,20 lyase from rat testes microsomes at 100 uM

First: CC(=O)N1CCN(c2ccc(OCC3COC(Cn4ccnc4)(c4ccc(Cl)cc4Cl)O3)cc2)CC1 (stereo unspecified) [KETOCONAZOLE]
Second: Oc1ccc(/N=N/c2ccccc2)cc1
The inhibition at 100 µM of the first is higher: 48% for the first, 0% for the second.

Compared with `Oc1c(F)c(F)c(/N=N/c2c(F)c(F)c(O)c(F)c2F)c(F)c1F`, `Oc1c(F)c(F)c(/N=N/c2c(F)c(F)c(F)c(F)c2F)c(F)c1F` is higher in inhibition at 100 µM: 14% for the first, 71% for the second.

Going from `Fc1c(F)c(F)c(/N=N/c2c(F)c(F)c(F)c(F)c2F)c(F)c1F` to `Oc1c(F)c(F)c(F)c(F)c1/N=N/c1c(F)c(F)c(F)c(F)c1F`, the inhibition at 100 µM rises from 0% to 83%.

Going from `Fc1c(F)c(F)c2c(c1F)N=Nc1c(F)c(F)c(F)c(F)c1O2` to `c1ccc(/N=N/c2ccccc2)cc1` [AZOBENZENE], the inhibition at 100 µM falls from 88% to 0%.

Biological target: T2, Steroid 17-alpha-hydroxylase/17,20 lyase
Assay: Percent inhibition of Steroid 17-alpha-hydroxylase/17,20 lyase of rat testes microsomes at 100 uM

Compound `Oc1c(F)c(F)c(/N=N/c2c(F)c(F)c(F)c(F)c2F)c(F)c1F` has an inhibition at 100 µM of 76%.

Biological target: T1, Steroid 5-alpha-reductase
Assay: Binding constant of Testosterone-5 alpha-reductase activity at pH 7.4
Format: protein assay

Going from `Oc1c(F)c(F)c(/N=N/c2c(F)c(F)c(O)c(F)c2F)c(F)c1F` to `Oc1c(F)c(F)c(/N=N/c2c(F)c(F)c(F)c(F)c2F)c(F)c1F`, the Ki rises from 4 µM to 10 µM (2.5-fold).

Biological target: T1, Steroid 5-alpha-reductase
Assay: Inhibition of Testosterone-5 alpha-reductase activity at pH 6.6 from rat; B = no inhibition at the highest concentration tested (20 uM)
Format: protein assay
Summary of the method: as §1

With `Oc1c(F)c(F)c(F)c(F)c1/N=N/c1c(F)c(F)c(F)c(F)c1F` the IC50 was “No inhibition”.

Biological target: T1, Steroid 5-alpha-reductase
Assay: Inhibition of Testosterone-5 alpha-reductase activity at pH 7.4 from rat
Format: protein assay
Summary of the method: as §1

Going from `Oc1c(F)c(F)c(/N=N/c2c(F)c(F)c(O)c(F)c2F)c(F)c1F` to `Oc1c(F)c(F)c(/N=N/c2c(F)c(F)c(F)c(F)c2F)c(F)c1F`, the IC50 rises from 5 µM to 14 µM (2.8-fold).

`CC(=O)[C@H]1CC[C@H]2[C@@H]3CCC4=CC(=O)CC[C@]4(C)[C@H]3CC[C@]12C` [PROGESTERONE] showed an IC50 of 2.6 µM.

Biological target: T2, Steroid 17-alpha-hydroxylase/17,20 lyase
Assay: Inhibition of 17-alpha-hydroxylase/17,20 lyase from rat testes microsomal preparation
Format: microsomes, Testis
Summary of the method: (§2)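 Rat testis microsomes as enzyme source. The assay contained 1 μM [³H]progesterone, 250 μM NADPH, a glucose-6-phosphate/G6P dehydrogenase regenerating system, 1 mM MgCl₂, 0.1 mM EDTA and 0.1 mM DTT in 50 mM sodium phosphate at pH 7.4, with 5% ethanol vehicle. Incubation ran 10 min at 37 °C. Substrate, 17α-OH-progesterone and product were quantified, giving separate hydroxylase and lyase steps. Each point was run in triplicate at ≥3 concentrations, and IC50 was taken from a Dixon linear regression.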

First: CC(=O)N1CCN(c2ccc(OCC3COC(Cn4ccnc4)(c4ccc(Cl)cc4Cl)O3)cc2)CC1 (stereo unspecified) [KETOCONAZOLE]
Second: Fc1c(F)c(F)c2c(c1F)N=Nc1c(F)c(F)c(F)c(F)c1O2
The IC50 of the first is 8.3-fold lower: 6 µM for the first, 50 µM for the second.

First: Oc1c(F)c(F)c(/N=N/c2c(F)c(F)c(F)c(F)c2F)c(F)c1F
Second: Oc1c(F)c(F)c(F)c(F)c1/N=N/c1c(F)c(F)c(F)c(F)c1F
The IC50 of the first is 2.1-fold lower: 30 µM for the first, 63 µM for the second.

Biological target: T1, Steroid 5-alpha-reductase
Assay: Inhibition of Testosterone-5 alpha-reductase activity at pH 7.4 from rat; B = no inhibition at the highest concentration tested (20 uM)
Format: protein assay
Summary of the method: as §1

`Fc1c(F)c(F)c(/N=N/c2c(F)c(F)c(F)c(F)c2F)c(F)c1F` was tested, and the IC50 was “No inhibition”.
With `c1ccc(/N=N/c2ccccc2)cc1` [AZOBENZENE] the IC50 was “No inhibition”.
In the case of `Oc1ccc(/N=N/c2ccccc2)cc1`, the IC50 is reported as “No inhibition”.

Biological target: T2, Steroid 17-alpha-hydroxylase/17,20 lyase
Assay: Inhibition of Steroid 17-alpha-hydroxylase/17,20 lyase from rat testes microsomal preparation
Summary of the method: as §2

`CC(=O)N1CCN(c2ccc(OCC3COC(Cn4ccnc4)(c4ccc(Cl)cc4Cl)O3)cc2)CC1` (stereo unspecified) [KETOCONAZOLE] and `Fc1c(F)c(F)c2c(c1F)N=Nc1c(F)c(F)c(F)c(F)c1O2` are within 1.5-fold of each other in IC50: 11 µM for the first, 15 µM for the second.

Compared with `Oc1c(F)c(F)c(/N=N/c2c(F)c(F)c(F)c(F)c2F)c(F)c1F`, `Oc1c(F)c(F)c(F)c(F)c1/N=N/c1c(F)c(F)c(F)c(F)c1F` is 2.1-fold lower in IC50: 33 µM for the first, 16 µM for the second.

Biological target: T2, Steroid 17-alpha-hydroxylase/17,20 lyase
Assay: Percent inhibition of 17-alpha-hydroxylase/17,20 lyase of rat testes microsomes at 100 uM

Going from `CC(=O)N1CCN(c2ccc(OCC3COC(Cn4ccnc4)(c4ccc(Cl)cc4Cl)O3)cc2)CC1` (stereo unspecified) [KETOCONAZOLE] to `Oc1ccc(/N=N/c2ccccc2)cc1`, the inhibition at 100 µM falls from 62% to 6%.

Compared with `Oc1c(F)c(F)c(/N=N/c2c(F)c(F)c(O)c(F)c2F)c(F)c1F`, `Oc1c(F)c(F)c(F)c(F)c1/N=N/c1c(F)c(F)c(F)c(F)c1F` is higher in inhibition at 100 µM: 15% for the first, 62% for the second.

First: Fc1c(F)c(F)c(/N=N/c2c(F)c(F)c(F)c(F)c2F)c(F)c1F
Second: Fc1c(F)c(F)c2c(c1F)N=Nc1c(F)c(F)c(F)c(F)c1O2
The inhibition at 100 µM of the first is lower: 4% for the first, 67% for the second.

Work on `c1ccc(/N=N/c2ccccc2)cc1` [AZOBENZENE] yielded an inhibition at 100 µM of 0%.
